Test results as given in PubChem BioAssay AID821 (SRMLSC, 2007).
Calls of active or inactive are those of the source.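 How the source made its calls: active means compounds whose fitted half-maximal concentration for reducing fibroblast viability is 100 µM or lower; inactive means the rest.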

assay: inhibition of LL 47 lung fibroblast growth, concentration-response curve, selectivity screen for endothelial cell growth inhibitor project, cellular system, ATP luminescence readout (AID 821); conditions: LL 47 lung fibroblast viability, ATP luminescence; at 20 µM (top of the series);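 further: 100% = median of untreated cell-only wells and 0% = no luminescence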
Method in brief: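 System: LL 47 human lung fibroblast cells. Timing: overnight cell settling, then 72 h compound exposure at 37 °C. Measured by: CellTiter-Glo luminescence. Evaluation: percent viability relative to untreated wells, EC50 via 4-parameter fit.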

Row | SMILES | viability
1 | CC(=O)Nc1ccc(S(=O)(=O)N2CCN(c3nc(NC4CCCC4)c4ccccc4n3)CC2)cc1 | 84.8% (inactive)
2 | CC1=C(C)CS(=O)N(S(=O)(=O)c2ccccc2)C1 (configuration not stated) | 86.9% (inactive)
3 | CCOC(=O)c1ccc2c(c1)NC(=O)C(N1CCN(c3ccc(OC)cc3)CC1)S2 (configuration not stated) | 84.9% (inactive)
4 | Clc1ccccc1-c1ccc(/C=N/n2cnnc2)o1 | 111% (inactive)
5 | c1ccc(CC2CCN(C3=Nc4cccc5cccc3c45)CC2)cc1 | 80.8% (inactive)
6 | COCCCNC(=O)c1ccc2c(=O)n(Cc3ccc4c(c3)OCO4)c(=S)[nH]c2c1 | 106% (inactive)
7 | Clc1ccc(-c2nc(NCCN3CCOCC3)c3ccccc3n2)cc1 | 83.1% (inactive)
8 | CCCCC(=O)Nc1ccc(C(=O)Nc2ccc(S(=O)(=O)N3CCCC3)cc2)cc1 | 104% (inactive)
9 | CCOc1ccc(Nc2oc(-c3ccc(Cl)cc3)nc2C#N)cc1 | 106% (inactive)
10 | COCCn1c(C)cc(C(=O)CSc2nc3ccccc3o2)c1C | 129% (inactive)
11 | COc1ccc(-c2cn3c(C)c(C(=O)Nc4cccc(NC(C)=O)c4)sc3n2)cc1 | 109% (inactive)
12 | Cc1cccc(-c2nc(CN3CCCC(C(=O)NC4CCC(C)CC4)C3)c(C)o2)c1 (configuration not stated) | 85.4% (inactive)
13 | O=C(Nc1cccc(-c2nnc(-c3ccccc3)o2)c1)c1ccc(Br)o1 | 118% (inactive)
14 | CSc1nc2c(cnn2-c2ccc(C)c(C)c2)c(=O)[nH]1 | 93.2% (inactive)
15 | Cc1ccc(C(C)C)c(OCC(=O)Nc2ccc3c(c2)nc(CN2CCCC2)n3C)c1 | 91.9% (inactive)
16 | COc1ccc2cc3cc(C(=O)Nc4ccc5c(c4)OCO5)oc3nc2c1 | 88.3% (inactive)
17 | CCCCc1oc2ccccc2c1C(=O)c1cc(I)c(OCCN(CC)CC)c(I)c1 | 88% (inactive)
18 | NC(=O)Cc1c[nH]c2cccc(O)c12 | 111% (inactive)
19 | Cc1cc(=O)[nH]c2ccc(Cl)cc12 | 102% (inactive)
20 | O=Cc1ccc(Sc2nnc(-c3ccccc3)o2)c([N+](=O)[O-])c1 | 89.9% (inactive)
21 | O=C(Nc1cccnc1)c1ccc(Oc2ccccc2)cc1 | 85.3% (inactive)
22 | OC(COc1ccc(Cl)c2ccccc12)CN1CCN(c2ccccn2)CC1 (configuration not stated) | 109% (inactive)
23 | C=C(C)COc1ccc(-c2n[nH]c(C)c2Oc2ccccc2OC)c(O)c1 | 94.7% (inactive)
24 | CCCOC(=O)c1ccc(Oc2c(-c3ccc(OC)cc3O)n[nH]c2C)cc1 | 97.5% (inactive)

Row | SMILES | viability
25 | O=C1CCCc2c1[nH]c1ccc(Br)cc21 | 107% (inactive)
26 | CCN(CC(O)Cn1c2ccccc2c2ccccc21)S(=O)(=O)c1ccc(C)cc1 (configuration not stated) | 96.4% (inactive)
27 | O=C(CCC1COc2ccccc2O1)Nc1ccc(Cl)cn1 (configuration not stated) | 95.5% (inactive)
28 | CCOC(=O)N1CCc2c(sc(NC(=O)c3ccc(S(=O)(=O)N4CCCC4)cc3)c2C#N)C1 | 81.6% (inactive)
29 | CCC(C)NC(=O)c1c(N)n(/N=C/c2cccnc2)c2nc3ccccc3nc12 (configuration not stated) | 104% (inactive)
30 | COc1ccc(CCC(=O)N2CCN(C3CCCCC3)CC2)cc1 | 95.1% (inactive)
31 | Cc1cccc(NC(=O)c2cc(NC(=O)c3ccco3)ccc2N2CCCCC2)c1 | 82.5% (inactive)
32 | CCOC(=O)N1CCN(c2ncnc3c2oc2nc(C(C)C)c4c(c23)CCC4)CC1 | 108% (inactive)
33 | CC1CCN(S(=O)(=O)c2ccc(NC(=O)Cn3nnc(-c4ccccc4F)n3)cc2)CC1 | 90.8% (inactive)
34 | CCOc1cc(C(=O)CSc2nnc(CNc3ccc(Cl)cc3)o2)ccc1NC(=O)CC | 96% (inactive)
35 | O=C(Nc1ccc(OC(F)F)c(Cl)c1)Nc1ccc2c(c1)OCO2 | 109% (inactive)
36 | Nc1c(C(=O)NCc2ccc(F)cc2)c2nc3ccccc3nc2n1CCCN1CCOCC1 | 85.7% (inactive)
37 | Cc1nn(C)c(C)c1NC(=O)CSc1nc(C2CC2)nc2c1cnn2-c1ccccc1 | 108% (inactive)
38 | CCOC(=O)c1c(OCC)[nH]c2c1cc(O)c1ccccc12 | 117% (inactive)
39 | Cn1c(CNc2cccc(Cl)c2)nnc1SCC(=O)OC1CCCCC1 | 86.7% (inactive)
40 | Cc1ccc(-n2c(Cc3cccs3)nnc2SCC(=O)Nc2ccc(F)c(F)c2)cc1 | 95.7% (inactive)
41 | CC1=C(SCCC#N)S/C(=C2\SC(C)=C(SCCC#N)S2)S1 | 112% (inactive)
42 | Cc1cc(C(=O)Nc2nc3ccc(S(C)(=O)=O)cc3s2)c(C)o1 | 92.9% (inactive)
43 | N/C(Cc1ccc(Cl)cc1)=N\OC(=O)c1ccc2ccccc2c1 | 91.6% (inactive)
44 | Cc1c(CN(C)C(=O)c2sc3cc(Cl)ccc3c2Cl)cnn1C | 94.6% (inactive)
45 | COC(=O)c1ccc2c(=O)n(Cc3ccco3)c(SCC(=O)Nc3ccccc3Cl)nc2c1 | 104% (inactive)
46 | CC1=C(C(=O)OC2CCCCCCC2)C(c2cc3c(cc2Br)OCO3)CC(=O)N1 (configuration not stated) | 82.2% (inactive)
47 | CCCN(CCO)Cc1cccc(Br)c1 | 97.9% (inactive)
